Results gathered from unrelated publications.
Each line is one published result; the experiments were not run side by side.
Signal transducer and activator of transcription 6 SH2: Signal transducer and activator of transcription 6, SH2 (Homo sapiens, UniProt P42226)
Oprm1: Mu-type opioid receptor (Oprm1, Rattus norvegicus, UniProt P33535)
ABHD6: Monoacylglycerol lipase ABHD6 (ABHD6, Homo sapiens, UniProt Q9BV23)
DRD4: D(4) dopamine receptor (DRD4, Homo sapiens, UniProt P21917)

O=P(O)(O)Oc1ccccc1OP(=O)(O)O  IC50 (Signal transducer and activator of transcription 6 SH2; ligand displacement; FP): 36000 nM
C[C@@H](NC(=O)[C@@H](N)Cc1ccc(O)cc1)C(=O)NCC(=O)N[C@H](CC(=O)NNC(=O)C[C@H](Cc1ccccc1)NC(=O)CNC(=O)[C@@H](C)NC(=O)[C@@H](N)Cc1ccc(O)cc1)Cc1ccccc1  IC50 (Oprm1; ligand displacement; radioligand): 2.29 nM
COc1cccc(N(C)C(=O)Oc2nsnc2N2CCCCC2)c1  IC50 (ABHD6; enzyme activity; inhibitor; fluorescence; lysate): 195 nM
O=C(COc1ccc2cc(C(=O)Nc3ccccc3)ccc2c1)NCc1ccc(OP(=O)(O)O)c(OP(=O)(O)O)c1  IC50 (Signal transducer and activator of transcription 6 SH2; ligand displacement; FP): 7170 nM
CN(C(=O)Oc1nsnc1N1CCCCC1)c1ccc(F)cc1  IC50 (ABHD6; enzyme activity; inhibitor; fluorescence; lysate): 78 nM
COc1ccccc1OCCNCC(O)COc1cccc2[nH]c3ccccc3c12 (centres unmarked)  IC50 (DRD4; ligand displacement; radioligand): 20 nM
C[C@@H](NC(=O)[C@@H](N)Cc1ccc(O)cc1)C(=O)NCCC(=O)N[C@@H](Cc1ccccc1)C(=O)NNC(=O)[C@H](Cc1ccccc1)NC(=O)CCNC(=O)[C@@H](C)NC(=O)[C@@H](N)Cc1ccc(O)cc1  IC50 (Oprm1; ligand displacement; radioligand): 380 nM
COc1cc2c(cc1OC)C(=O)C(CC1CCN(Cc3ccccc3)CC1)C2 (centres unmarked)  IC50 (DRD4; ligand displacement; radioligand): 824 nM
CCN(CC)Cc1cc(Nc2ccnc3cc(Cl)ccc23)ccc1O  IC50 (Genome polyprotein, protease (Dengue virus type 2, UniProt P14340); enzyme activity; inhibitor): ≥ 250000 nM
CN(C(=O)Oc1nsnc1N1CCCCC1)c1ccc(Cl)cc1  IC50 (ABHD6; enzyme activity; inhibitor; fluorescence; lysate): 407 nM
CC(=O)c1c(O)c(C)c(O)c(Cc2c(O)c3c(c(C(=O)/C=C/c4ccccc4)c2O)OC(C)(C)C=C3)c1O  IC50 (Protein-glutamine gamma-glutamyltransferase (TGM2, Homo sapiens, UniProt P21980); enzyme activity; inhibitor): > 50000 nM
C=CCOC(Cn1ccnc1)c1ccc(Cl)cc1Cl (centres unmarked)  IC50 (Pleiotropic ABC efflux transporter of multiple drugs (PDR5, Saccharomyces cerevisiae S288c, UniProt P33302); transporter uptake; inhibitor): 60000 to 70000 nM
C[C@H](N)Cn1ncc2ccc3c(c21)CCCO3  IC50 (5-hydroxytryptamine receptor 5A (HTR5A, Homo sapiens, UniProt P47898); ligand displacement; radioligand): 10800 nM
CN(C(=O)Oc1nsnc1N1CCCCC1)c1cccc(-c2ccccc2)c1  IC50 (ABHD6; enzyme activity; inhibitor; fluorescence; lysate): 910 nM
